Results taken from article PMC11248911 (RSC Advances, 2024).
Read-outs that look alike come from different tables or passages of the source.

Tests used:
[1] = test system: MCF-7 human cancer cell line; assay: In vitro antiproliferative activity, LDH release assay, MCF-7; format: cell-based; conditions: for IC50: Homo sapiens
Method in brief: (§1)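 Cells were grown in RPMI-1640 with 10% heat-inactivated FBS and penicillin/streptomycin at 37 °C, 5% CO2. Seeded at 2 × 10^5 cells per well, grown 18 h, then treated with a concentration series for 48 h. LDH in supernatant and in 6% Triton X-100 lysate was read kinetically for 1 min at 340 nm, using pH 7.5 phosphate buffer with 4.6 mM pyruvate and β-NADH. Release was taken as % of total; IC50 by probit, thrice in triplicate.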

[2] = test system: normal human skin fibroblast (BJ-1) cell line; assay: In vitro antiproliferative activity, LDH release assay, BJ-1 normal cells; format: cell-based; conditions: 48 h, read-out: BJ-1 IC50
Method in brief: as §1

[3] = molecular target: aminopeptidase N (APN) (Homo sapiens, UniProt P15144); assay: In vitro APN inhibition assay; format: biochemical
Method in brief: (§2)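 Enzyme activity kits were run per manufacturer's instructions. Experiments were done in triplicate (n = 3) and reported as mean ± SD. IC50s were derived by probit analysis.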

[4] = test system: VEGFR2; format: biochemical, human; conditions: biomarker for angiogenesis
[5] = test system: MMP9; assay: In vitro MMP9 inhibition assay; format: biochemical, human; conditions: biomarker for invasion
Method in brief: as §2

[6] = test system: MCF-7 cells; assay: Wound healing; format: cell-based, human; conditions: control cells 97.03%
[7] = test system: MCF-7 cells; assay: Cell cycle analysis by flow cytometry; format: cell-based, human; conditions: MCF-7, 48 h
[8] = test system: MCF-7 cells; assay: Apoptosis assay, Annexin-V/FITC and PI flow cytometry; format: cell-based, human; conditions: MCF-7, 48 h
[9] = MCF7, 48 h, read-out: MCF-7 IC50
[10] = MCF7, read-out: MCF-7 Experimental activity (pIC50) (converted)

Sequence of aminopeptidase N (APN) (P15144 whole entry): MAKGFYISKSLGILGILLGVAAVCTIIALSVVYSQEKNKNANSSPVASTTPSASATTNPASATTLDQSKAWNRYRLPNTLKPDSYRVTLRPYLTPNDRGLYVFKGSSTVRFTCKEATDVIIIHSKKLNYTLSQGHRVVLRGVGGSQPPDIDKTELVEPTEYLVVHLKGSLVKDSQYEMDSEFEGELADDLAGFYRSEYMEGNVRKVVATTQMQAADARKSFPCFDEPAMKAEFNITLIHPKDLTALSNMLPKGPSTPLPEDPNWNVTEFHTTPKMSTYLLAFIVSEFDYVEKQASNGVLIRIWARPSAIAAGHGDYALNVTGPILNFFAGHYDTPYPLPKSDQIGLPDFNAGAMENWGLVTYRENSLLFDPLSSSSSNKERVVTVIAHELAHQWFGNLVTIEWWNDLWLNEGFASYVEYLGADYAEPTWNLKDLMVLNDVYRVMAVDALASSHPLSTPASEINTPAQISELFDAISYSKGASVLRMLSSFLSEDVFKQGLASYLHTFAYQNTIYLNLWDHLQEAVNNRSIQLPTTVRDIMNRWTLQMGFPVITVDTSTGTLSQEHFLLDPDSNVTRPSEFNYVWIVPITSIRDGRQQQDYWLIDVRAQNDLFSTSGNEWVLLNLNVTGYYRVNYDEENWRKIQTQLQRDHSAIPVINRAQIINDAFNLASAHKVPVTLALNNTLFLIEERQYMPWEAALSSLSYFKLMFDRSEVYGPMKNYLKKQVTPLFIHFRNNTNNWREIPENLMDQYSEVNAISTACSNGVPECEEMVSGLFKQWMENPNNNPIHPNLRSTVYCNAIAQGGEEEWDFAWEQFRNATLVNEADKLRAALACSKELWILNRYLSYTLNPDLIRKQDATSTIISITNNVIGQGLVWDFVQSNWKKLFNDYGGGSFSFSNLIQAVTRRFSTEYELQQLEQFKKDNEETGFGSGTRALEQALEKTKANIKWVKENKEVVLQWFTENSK

Structure (SMILES)	IC50 [1, 9]	IC50 [1, 10]	other results
CC1=NN(c2ccccc2Cl)C(c2ccccc2)C1 (stereo not shown) [Compound 3, 1-(2-Chlorophenyl)-4,5-dihydro-3-methyl-5-phenyl-1H-pyrazole]	8.8 ± 0.5 µM	8.8 µM	
CC1=NN(c2c(Cl)cc(Cl)cc2Cl)C(c2ccccc2)C1 (stereo not shown) [Compound 4, 1-(2,4,6-Trichlorophenyl)-4,5-dihydro-3-methyl-5-phenyl-1H-pyrazole]	8.1 ± 0.5 µM	8.1 µM	
CNC(=S)N1N=C(C)CC1c1ccccc1 (stereo not shown) [Compound 6, 4,5-Dihydro-N,3-dimethyl-5-phenylpyrazole-1-carbothioamide]	6.4 ± 0.3 µM	6.4 µM	IC50 [2]: 18.2 ± 1.5 µM
CCNC(=S)N1N=C(C)CC1c1ccccc1 (stereo not shown) [Compound 7, N-Ethyl-4,5-dihydro-3-methyl-5-phenylpyrazole-1-carbothioamide]	5.8 ± 0.2 µM	5.8 µM	IC50 [2]: 18.7 ± 1.5 µM
CC1=NN(C(=S)Nc2ccccc2)C(c2ccccc2)C1 (stereo not shown) [Compound 8, 4,5-Dihydro-3-methyl-N,5-diphenylpyrazole-1-carbothioamide]	6.2 ± 0.2 µM	6.2 µM	selectivity index (SI) ([1]; BJ-1 versus MCF-7): 4.7; IC50 [2]: 29.1 ± 2.3 µM; IC50 [3]: 15.8 µM; VEGFR2 inhibition pIC50 [4]: 6.7; MMP9 inhibition pIC50 [5]: 6.4; percentage closure of the wound gap [6]: 57.77%; cell population in S phase ([7]; control 24.79%): 23.02%; cell population in G0/G1 phase ([7]; control 65.02%): 72.11%; late apoptosis ([8]; control 0.15%): 17.11%; early apoptosis ([8]; control 0.37%): 11.52%; total MCF-7 cell death ([8]; control 1.95%): 32.91%
CC1=NN(C(=S)NCc2ccccc2)C(c2ccccc2)C1 (stereo not shown) [Compound 9, N-Benzyl-4,5-dihydro-3-methyl-5-phenylpyrazole-1-carbothioamide]	7 ± 0.3 µM	7 µM	
CC1=NN(c2nc(-c3ccccc3)cs2)C(c2ccccc2)C1 (stereo not shown) [Compound 10, 4,5-Dihydro-3-methyl-5-phenyl-1-(4-phenylthiazol-2-yl)-1H-pyrazole]	7.6 ± 0.3 µM	7.6 µM	
CC1=NN(c2nc(-c3ccc(F)cc3)cs2)C(c2ccccc2)C1 (stereo not shown) [Compound 11, 1-(4-(4-Fluorophenyl)thiazol-2-yl)-4,5-dihydro-3-methyl-5-phenyl-1H-pyrazole]	6.9 ± 0.2 µM	6.9 µM	
COc1ccc(-c2csc(N3N=C(C)CC3c3ccccc3)n2)cc1 (stereo not shown) [Compound 12, 4,5-Dihydro-1-(4-(4-methoxyphenyl)thiazol-2-yl)-3-methyl-5-phenyl-1H-pyrazole]	7.1 ± 0.2 µM	7.1 µM	
CC1=NN(C2=NC(=O)C(C)S2)C(c2ccccc2)C1 (stereo not shown) [Compound 15, 2-(4,5-Dihydro-3-methyl-5-phenylpyrazol-1-yl)-5-methylthiazol-4(5H)-one]	8.6 ± 0.3 µM	8.6 µM	
COc1cccc2c1C(=O)c1c(O)c3c(c(O)c1C2=O)C[C@@](O)(C(=O)CO)C[C@@H]3O[C@H]1C[C@H](N)[C@H](O)[C@H](C)O1 [Doxorubicin, reference compound]	4.9 ± 0.3 µM		IC50 [2]: 12.9 ± 1.3 µM
O=c1c(O)c(-c2ccc(O)c(O)c2)oc2cc(O)cc(O)c12 [quercetin, reference compound]			MMP9 inhibition pIC50 [5]: 6.7

More lines, main results first:

IC50 [1, 9]	IC50 [1, 10]	Structure (SMILES)	other results
6.7 ± 0.2 µM	6.7 µM	CC1=NN(c2nc(-c3ccc(Cl)cc3Cl)cs2)C(c2ccccc2)C1 (stereo not shown) [Compound 13, 1-(4-(2,4-Dichlorophenyl)thiazol-2-yl)-4,5-dihydro-3-methyl-5-phenyl-1H-pyrazole]	
6.6 ± 0.2 µM	6.6 µM	CC1=NN(C2=NC(=O)C(=Cc3ccc(F)cc3)S2)C(c2ccccc2)C1 (stereo not shown) [Compound 16, 5-(4-Fluorobenzylidene)-2-(4,5-dihydro-3-methyl-5-phenylpyrazol-1-yl)thiazol-4(5H)-one]	
7 ± 0.3 µM	7 µM	COc1ccc(C=C2SC(N3N=C(C)CC3c3ccccc3)=NC2=O)cc1 (stereo not shown) [Compound 17, 5-(4-Methoxybenzylidene)-2-(4,5-dihydro-3-methyl-5-phenylpyrazol-1-yl)thiazol-4(5H)-one]	
6.9 ± 0.2 µM	6.9 µM	CC1=NN(C2=NC(=O)C(=Cc3ccc(Cl)cc3Cl)S2)C(c2ccccc2)C1 (stereo not shown) [Compound 18, 5-(2,4-Dichlorobenzylidene)-2-(4,5-dihydro-3-methyl-5-phenylpyrazol-1-yl)thiazol-4(5H)-one]	
7.5 ± 0.2 µM	7.5 µM	COc1ccc(C=C2SC(N3N=C(C)CC3c3ccccc3)=NC2=O)cc1OC (stereo not shown) [Compound 19, 5-(3,4-Dimethoxybenzylidene)-2-(4,5-dihydro-3-methyl-5-phenylpyrazol-1-yl)thiazol-4(5H)-one]	
